The values that follow come from ChEMBL document CHEMBL1212762, “In vivo activity of ceftobiprole in murine skin infections due to Staphylococcus aureus and Pseudomonas aeruginosa” (Antimicrob Agents Chemother, 2010).

For data set [1], the system named is Pseudomonas aeruginosa. Nature of the data set: Antimicrobial activity against Pseudomonas aeruginosa OC 4354 infected in immunocompromized SKH1 mouse assessed as log change in bacterial colony forming unit at 25 mg/kg/day, sc. Format: functional. As to conditions: route subcutaneous. A digest of the protocol: (§1)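 Female SKH1 hairless mice made neutropenic with ip cyclophosphamide (150 mg/kg 5 days and 100 mg/kg 1 day before infection). 0.2 ml s.c. Cytodex bead (0.1% vol/vol) inoculum in BHI: OC 4351 left flank, OC 4354 right flank. Drug s.c. at 1, 3, 25, 27 h postinfection. Killed at 48 h; skin homogenised in saline, plated on TSA 18 h 37°C; Δlog CFU/g versus inoculum. 5 mice/dose, run twice.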

In data set [2] the test system is Pseudomonas aeruginosa. Nature of the data set: Antimicrobial activity against Pseudomonas aeruginosa OC 4354 infected in immunocompromized SKH1 mouse assessed as log change in bacterial colony forming unit at 6.2 mg/kg/day, sc. Format: functional. As to conditions: route subcutaneous. Put shortly: as §1
Data set [3] deals with Pseudomonas aeruginosa. Nature of the data set: Antimicrobial activity against Pseudomonas aeruginosa OC 4351 infected in immunocompromized SKH1 mouse assessed as log change in bacterial colony forming units at 25 mg/kg/day, sc. Format: functional. As to conditions: route subcutaneous. A digest of the protocol: as §1
Data set [4] concerns Pseudomonas aeruginosa. Nature of the data set: Antimicrobial activity against Pseudomonas aeruginosa OC 4354 infected in immunocompromized SKH1 mouse assessed as log change in bacterial colony forming unit at 1.6 mg/kg/day, sc. Format: functional. As to conditions: route subcutaneous. Put shortly:
as §1

The test system of data set [5] is Pseudomonas aeruginosa. Kind of data set: Antimicrobial activity against Pseudomonas aeruginosa OC 4351 infected in immunocompromized SKH1 mouse assessed as log change in bacterial colony forming unit at 1.6 mg/kg/day, sc. Format: functional. As to conditions: route subcutaneous. A digest of the protocol:
as §1

Data set [6] deals with Plasma. Kind of data set: fAUC (0-infinity) in immunocompromized SKH1 mouse plasma at 50 mg/kg, sc. Format: ADME, organism-based. On the set-up: dose 50 mg/kg, route subcutaneous. As to conditions: in vivo. Put shortly: (§2)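 Female SKH1 hairless mice, immunocompetent or cyclophosphamide-neutropenic, infected s.c. with MRSA OC 8525 or P. aeruginosa OC 4354 on the Cytodex beads (left flank), sterile beads on the right. Single dose 24 h later: s.c. at the nape, or linezolid 50 mg/kg oral. Plasma and skin (DMSO homogenate) sampled over time, HPLC with diode array.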

Data set [7] is described as follows: Tmax in immunocompromized SKH1 mouse plasma at 50 mg/kg, sc. Format: ADME, organism-based. More on the design: dose 50 mg/kg, route subcutaneous. Put shortly:
as §2

The subject of data set [8] is Pseudomonas aeruginosa. Kind of data set: Antimicrobial activity against Pseudomonas aeruginosa OC 4351 infected in immunocompromized SKH1 mouse assessed as log change in bacterial colony forming unit at 25 mg/kg/day, sc. Format: functional. As to conditions: route subcutaneous. A digest of the protocol:
as §1

The test system of data set [9] is Pseudomonas aeruginosa. Kind of data set: Antimicrobial activity against Pseudomonas aeruginosa OC 4351 infected in immunocompromized SKH1 mouse assessed as log change in bacterial colony forming unit at 100 mg/kg/day, sc. Format: functional. As to conditions: route subcutaneous. A digest of the protocol:
as §1

Data set [10] has as its system Plasma. Kind of data set: fCmax in immunocompromized SKH1 mouse plasma at 50 mg/kg, sc. Format: ADME, organism-based. More on the design: dose 50 mg/kg, route subcutaneous. As to conditions: in vivo. Put shortly: as §2
The test system of data set [11] is Pseudomonas aeruginosa. Nature of the data set: Antimicrobial activity against Pseudomonas aeruginosa OC 4351 assessed as inhibition of growth by broth microdilution method. Format: functional.
Data set [12] has as its system Pseudomonas aeruginosa. Nature of the data set: Antimicrobial activity against Pseudomonas aeruginosa OC 4354 assessed as inhibition of growth by broth microdilution method. Format: functional. A general note: Broth dilution looks for growth in wells or tubes with falling amounts of substance.
Data set [13] has as its system Pseudomonas aeruginosa. Kind of data set: Antimicrobial activity against Pseudomonas aeruginosa OC 4354 infected in immunocompromized SKH1 mouse assessed as log change in bacterial colony forming unit at 100 mg/kg/day, sc. As to conditions: route subcutaneous. Format: functional. Put shortly: as §1
Data set [14] has as its system Staphylococcus aureus. Kind of data set: Antimicrobial activity against methicillin-resistant Staphylococcus aureus OC 8525 infected immunocompetent SKH1 mouse assessed as lesion volume at 1.6 mg/kg/day, sc measured after 48 hrs postinfection (reference value: 1535 mm3). As to conditions: route subcutaneous.
The nature of data set [15]: Half life in immunocompetent SKH1 mouse plasma at 50 mg/kg, po. Format: ADME, organism-based. More on the design: dose 50 mg/kg, route oral. Put shortly:
as §2

In data set [16] the test system is Staphylococcus aureus. Kind of data set: Antimicrobial activity against methicillin-resistant Staphylococcus aureus OC 8525 infected immunocompetent SKH1 mouse assessed as lesion volume at 25 mg/kg/day, sc measured after 48 hrs postinfection (reference value: 1535 mm3). As to conditions: route subcutaneous.
Data set [17] can be described thus: Tmax in immunocompetent SKH1 mouse plasma at 50 mg/kg, po. Format: ADME, organism-based. More on the design: dose 50 mg/kg, route oral. A digest of the protocol:
as §2

For data set [18], the system named is Staphylococcus aureus. Nature of the data set: Antimicrobial activity against methicillin-susceptible Staphylococcus aureus Smith OC 4172 infected immunocompetent SKH1 mouse assessed as lesion volume at 25 mg/kg/day, sc measured after 48 hrs postinfection (reference value: 1181 mm3). As to conditions: route subcutaneous.
Data set [19] has as its system Staphylococcus aureus. Nature of the data set: Antimicrobial activity against methicillin-resistant Staphylococcus aureus OC 8525 infected immunocompetent SKH1 mouse assessed as lesion volume at 100 mg/kg/day, sc measured after 48 hrs postinfection (reference value: 1535 mm3). As to conditions: route subcutaneous.
Data set [20] has as its system Staphylococcus aureus. Kind of data set: Antimicrobial activity against methicillin-susceptible Staphylococcus aureus Smith OC 4172 infected immunocompetent SKH1 mouse assessed as lesion volume at 6.2 mg/kg/day, sc measured after 48 hrs postinfection (reference value: 1181 mm3). As to conditions: route subcutaneous.
Data set [21] is described as follows: Protein binding in mouse plasma. Format: ADME, cell-free. As to conditions: read-out: PPB (converted).
For data set [22], the system named is Staphylococcus aureus. Nature of the data set: Antimicrobial activity against methicillin-resistant Staphylococcus aureus OC 8525 infected immunocompetent SKH1 mouse assessed as lesion volume at 6.2 mg/kg/day, sc measured after 48 hrs postinfection (reference value: 1535 mm3). As to conditions: route subcutaneous.
Data set [23] concerns Staphylococcus aureus. Nature of the data set: Antimicrobial activity against methicillin-susceptible Staphylococcus aureus Smith OC 4172 infected immunocompetent SKH1 mouse assessed as lesion volume at 1.6 mg/kg/day, sc measured after 48 hrs postinfection (reference value: 1181 mm3). As to conditions: route subcutaneous.
In data set [24] the test system is Plasma. Nature of the data set: fCmax in immunocompetent SKH1 mouse plasma at 50 mg/kg, po. Format: ADME, organism-based. More on the design: dose 50 mg/kg, route oral. As to conditions: in vivo. Put shortly:
as §2

In data set [25] the test system is Plasma. Kind of data set: fAUC (0-infinity) in immunocompetent SKH1 mouse plasma at 50 mg/kg, po. As to conditions: in vivo. Format: ADME, organism-based. On the set-up: dose 50 mg/kg, route oral. A digest of the protocol:
as §2

Data set [26] in a line: Ratio of fAUC to MIC in Staphylococcus aureus OC 4172 infected sc dosed SKH1 mouse. Format: functional. Put shortly: (§3)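 Free-drug plasma AUC, converted from μg·min/ml to μg·h/ml, divided by the MIC of the infecting S. aureus strain.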
Data set [27] in a line: Ratio of fAUC to MIC in Staphylococcus aureus OC 8525 infected sc dosed SKH1 mouse. Format: functional. A digest of the protocol: as §3

What is called Tmax is the time from dosing to the highest level. What is called MIC is the lowest concentration found to suppress growth. The half-life is the time needed for the level to fall by half in the phase considered. The low end stands for rapid decline, the high end for slow decline.

On to `CO/N=C(\C(=O)N[C@@H]1C(=O)N2C(C(=O)[O-])=C(C[N+]3(C)CCCC3)CS[C@H]12)c1csc(N)n1`, for which the deltalog10CFU in [1] was found to be 1.7; in data set [2] it was 2.9; in data set [3], 1.8; in data set [4], 1.7; in [5] it was 2.1; in data set [8] it was 2.1. The deltalog10CFU in data set [9] was found to be 1; in data set [13], 1.7. Moreover, the fAUC in data set [6] is 1790 µg·min/mL. Besides, the Tmax in [7] is 7.5 min. Besides, the fCmax in data set [10] came out at 66 µg/mL. The MIC in data set [11] worked out at 4 mg/L; in data set [12], 32 mg/L.

In the case of `CC(=O)NC[C@H]1CN(c2ccc(N3CCOCC3)c(F)c2)C(=O)O1` [LINEZOLID], the Activity amounted to 1644 mm3 in [14]; 932 mm3 in [16]; 1018 mm3 in data set [18]; 858 mm3 in data set [19]; 1234 mm3 in [20]; 1277 mm3 in data set [22]. In data set [23], the Activity came out at 1407 mm3. In [15], this compound showed a half-life of 102 min. In [17], the Tmax is 30 min. For the same compound, the fraction unbound in [21] is 0.68. The compound also displayed a fCmax in data set [24] of 14 µg/mL. In addition, the fAUC in [25] is 1795 µg·min/mL. For the same compound, the values for the fAUC/MIC in data set [26] and in data set [27] were 898 and 449, respectively.
